Experimental data: publication PMC8653574 (Bioorganic & medicinal chemistry letters, 2018)
“Also recorded” adds a separate entry of the source.

Tests used:
Type in all cases: cell-based, human
[1] = tested on: PARP1 cleavage in C4–2 cells; assay: PARP1 cleavage assay; conditions: C4–2 cells treated with compound
C4–2 cells [2] = assay: Acridine orange/ethidium bromide; conditions: 48 h incubation
In short: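 C4–2 cells were double-stained with acridine orange, which marks live and dead cells, and ethidium bromide, which marks dead cells only. Cell morphology was then examined to tell apoptosis from necrosis.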

C4–2 cells [3] = assay: Wound healing; conditions: 12 h, 24 h and 48 h
In short: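 A scratch was made in a C4–2 monolayer. The wounded cells were incubated for a further 12, 24 and 48 h. Images were taken at the start and at each interval to assess migration.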

C4–2 cells [4] = assay: DNA ladder; conditions: 10 μM, 48 h
[5] = tested on: reactive oxygen species (ROS) in C4–2 cells; assay: ROS accumulation by DCFDA staining; conditions: 10 μM, 48 h
In short: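 C4–2 cells were left untreated or exposed for 48 h to test compound at 10 μM or H2O2 at 10 μM as positive control. Intracellular ROS was stained with DCFDA and quantified.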

Compound | PARP1 cleavage (cleaved PARP level) [1] | AO/EB staining: mode of cell death (C4–2 cells [2]) | inhibition of cell migration (C4–2 cells [3]) | DNA ladder formation (C4–2 cells [4]) | ROS level (DCFDA staining) [5]
Cc1c(C2CC(c3ccncc3)=NO2)c2ccccc2n1Cc1ccc(Cl)cc1 (stereo not drawn) [6i] | induced apoptosis | triggered apoptosis | potently inhibit C4–2 cell migration; also recorded: strong anti-cell motility property | triggered the formation of DNA ladder | 
COc1ccc2c(C3CC(c4ccncc4)=NO3)c[nH]c2c1 (stereo not drawn) [6c] | induced apoptosis | triggered apoptosis | potently inhibit C4–2 cell migration; also recorded: strong anti-cell motility property | triggered the formation of DNA ladder | 
H2O2 |  |  |  |  | high DCFDA staining
